Converted amounts (≈) assume the structure as drawn.

The species named for test [1] is Rattus norvegicus. Kind of test: Evaluated for the release of histamine in rats (based on 10 animals per dose group). Type of test: functional, organism-based.
Test [2] deals with Rattus norvegicus. In words: Evaluated for the anti-ovulatory activity (rats were injected subcutaneously at noon on proestrus). Type of test: functional. Put shortly: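 Female rats with at least two consecutive normal 4-day cycles, confirmed by vaginal lavage cytology, were dosed once s.c. at noon on proestrus in 50% propylene glycol/0.9% saline. On the morning of expected estrus, the oviducts were examined for ovulated eggs, which were counted. The effective dose came from % females ovulating plotted against log dose, usually with ≥3 dose groups (10 rats per group total).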

A word on the EC50: it is the concentration at which the effect is half-maximal. Lower therefore signals an effect from little substance. As for `CC(=O)N[C@H](Cc1ccc2ccccc2c1)C(=O)N[C@H](Cc1ccc(Cl)cc1)C(=O)N[C@H](Cc1cccnc1)C(=O)N[C@@H](CO)C(=O)N[C@@H](CCCN=C(N)N)C(=O)N[C@H](CCC(=O)N[C@@H](C)C(=O)N[C@@H](C)C(=O)O)C(=O)N[C@@H](CC(C)C)C(=O)N[C@@H](CCCN=C(N)N)C(=O)N1CCC[C@H]1C(=O)N[C@H](C)C(N)=O`, the midpoint of the response in test [1], the EC50, lay at 1.6 µg/mL (≈ 1.04 µM). Also, the ED50 in test [2] is less than 1.5 µg. In turn, `CC(=O)N[C@H](Cc1ccc2ccccc2c1)C(=O)N[C@H](Cc1ccc(Cl)cc1)C(=O)N[C@H](Cc1c[nH]c2ccccc12)C(=O)N[C@@H](CO)C(=O)N[C@@H](Cc1ccc(O)cc1)C(=O)N[C@H](Cc1c[nH]c2ccccc12)C(=O)N[C@@H](CC(C)C)C(=O)N[C@@H](CCCCN=C(NCC(F)(F)F)NCC(F)(F)F)C(=O)N1CCC[C@H]1C(=O)N[C@H](C)C(N)=O` [listing 1 of 2 here] displayed an EC50 in test [1] of more than 100 µg/mL. Molecule `CC(=O)N[C@H](Cc1ccc2ccccc2c1)C(=O)N[C@H](Cc1ccc(Cl)cc1)C(=O)N[C@H](Cc1c[nH]c2ccccc12)C(=O)N[C@@H](CO)C(=O)N[C@@H](Cc1ccc(O)cc1)C(=O)N[C@H](Cc1c[nH]c2ccccc12)C(=O)N[C@@H](CC(C)C)C(=O)N[C@@H](CCCCN=C(NCC(F)(F)F)NCC(F)(F)F)C(=O)N1CCC[C@H]1C(=O)N[C@H](C)C(N)=O` [listing 2 of 2 here] had an ED50 in test [2] of more than 2 µg.

In the case of `CC(=O)N[C@H](Cc1ccc2ccccc2c1)C(=O)N[C@H](Cc1ccc(Cl)cc1)C(=O)N[C@H](Cc1c[nH]c2ccccc12)C(=O)N[C@@H](CO)C(=O)N[C@@H](CCCN=C(N)N)C(=O)N[C@H](Cc1c[nH]c2ccccc12)C(=O)N[C@@H](CC(C)C)C(=O)N[C@@H](CCCCN=C(NCC(F)(F)F)NCC(F)(F)F)C(=O)N1CCC[C@H]1C(=O)N[C@H](C)C(N)=O` [listing 1 of 2 here], in test [1], the EC50 was determined as 0.56 µg/mL (≈ 0.335 µM). Turning to `CC(=O)N[C@H](Cc1ccc2ccccc2c1)C(=O)N[C@H](Cc1ccc(Cl)cc1)C(=O)N[C@H](Cc1c[nH]c2ccccc12)C(=O)N[C@@H](CO)C(=O)N[C@@H](CCCN=C(N)N)C(=O)N[C@H](Cc1c[nH]c2ccccc12)C(=O)N[C@@H](CC(C)C)C(=O)N[C@@H](CCCCN=C(NCC(F)(F)F)NCC(F)(F)F)C(=O)N1CCC[C@H]1C(=O)N[C@H](C)C(N)=O` [listing 2 of 2 here], in test [2], the ED50 is more than 2 µg.

For the molecule `CC(=O)N[C@H](Cc1ccc2ccccc2c1)C(=O)N[C@H](Cc1ccc(Cl)cc1)C(=O)N[C@H](Cc1c[nH]c2ccccc12)C(=O)N[C@@H](CO)C(=O)N[C@@H](Cc1ccc(O)cc1)C(=O)N[C@H](Cc1c[nH]c2ccccc12)C(=O)N[C@@H](CC(C)C)C(=O)N[C@@H](CCCCNC1=NCCCN1)C(=O)N1CCC[C@H]1C(=O)N[C@H](C)C(N)=O` [listing 1 of 2 here], the EC50 in test [1] is 8.5 µg/mL (≈ 5.48 µM). As to `CC(=O)N[C@H](Cc1ccc2ccccc2c1)C(=O)N[C@H](Cc1ccc(Cl)cc1)C(=O)N[C@H](Cc1c[nH]c2ccccc12)C(=O)N[C@@H](CO)C(=O)N[C@@H](Cc1ccc(O)cc1)C(=O)N[C@H](Cc1c[nH]c2ccccc12)C(=O)N[C@@H](CC(C)C)C(=O)N[C@@H](CCCCNC1=NCCCN1)C(=O)N1CCC[C@H]1C(=O)N[C@H](C)C(N)=O` [listing 2 of 2 here], the ED50 in test [2] is more than 1 µg. Molecule `CC/N=C(/NCC)NCCCC[C@@H](NC(=O)[C@H](Cc1ccc(O)cc1)NC(=O)[C@H](CO)NC(=O)[C@@H](Cc1cccnc1)NC(=O)[C@@H](Cc1ccc(F)cc1)NC(=O)[C@@H](Cc1ccc2ccccc2c1)NC(C)=O)C(=O)N[C@@H](CC(C)C)C(=O)N[C@@H](CCCCN/C(=N/CC)NCC)C(=O)N1CCC[C@H]1C(=O)N[C@H](C)C(N)=O` [listing 1 of 2 here] gave an EC50 in test [1] of 8 µg/mL (≈ 5.15 µM).

`CC/N=C(/NCC)NCCCC[C@@H](NC(=O)[C@H](Cc1ccc(O)cc1)NC(=O)[C@H](CO)NC(=O)[C@@H](Cc1cccnc1)NC(=O)[C@@H](Cc1ccc(F)cc1)NC(=O)[C@@H](Cc1ccc2ccccc2c1)NC(C)=O)C(=O)N[C@@H](CC(C)C)C(=O)N[C@@H](CCCCN/C(=N/CC)NCC)C(=O)N1CCC[C@H]1C(=O)N[C@H](C)C(N)=O` [listing 2 of 2 here] had an ED50 in test [2] of 1 µg. In test [1], `CC/N=C(\NCC)NCCCC[C@H](NC(=O)[C@H](CC(C)C)NC(=O)[C@@H](CCCCN=C(NCC(F)(F)F)NCC(F)(F)F)NC(=O)[C@H](Cc1ccc(O)cc1)NC(=O)[C@H](CO)NC(=O)[C@@H](Cc1cccnc1)NC(=O)[C@@H](Cc1ccc(F)cc1)NC(=O)[C@@H](Cc1ccc2ccccc2c1)NC(C)=O)C(=O)N1CCC[C@H]1C(=O)N[C@H](C)C(N)=O` came in with an EC50 of 9.3 µg/mL (≈ 5.6 µM). Same read-out and setting: the value for `CCCC/N=C(\N)NCCCC[C@H](NC(=O)[C@H](CO)NC(=O)[C@@H](Cc1cccnc1)NC(=O)[C@@H](Cc1ccc(Cl)cc1)NC(=O)[C@@H](Cc1ccc2ccccc2c1)NC(C)=O)C(=O)N[C@H](Cc1cccnc1)C(=O)N[C@@H](CC(C)C)C(=O)N[C@@H](CCCCN/C(N)=N/CCCC)C(=O)N1CCC[C@H]1C(=O)N[C@H](C)C(N)=O` [listing 1 of 2 here] was 9.3 µg/mL (≈ 5.98 µM). Regarding `CCCC/N=C(\N)NCCCC[C@H](NC(=O)[C@H](CO)NC(=O)[C@@H](Cc1cccnc1)NC(=O)[C@@H](Cc1ccc(Cl)cc1)NC(=O)[C@@H](Cc1ccc2ccccc2c1)NC(C)=O)C(=O)N[C@H](Cc1cccnc1)C(=O)N[C@@H](CC(C)C)C(=O)N[C@@H](CCCCN/C(N)=N/CCCC)C(=O)N1CCC[C@H]1C(=O)N[C@H](C)C(N)=O` [listing 2 of 2 here], the ED50 in test [2] turned out to be 1.5 µg. Regarding `CCCC/N=C(\N)NCCCC[C@H](NC(=O)[C@H](CC(C)C)NC(=O)[C@@H](Cc1c[nH]c2ccccc12)NC(=O)[C@H](Cc1ccc(O)cc1)NC(=O)[C@H](CO)NC(=O)[C@@H](Cc1c[nH]c2ccccc12)NC(=O)[C@@H](Cc1ccc(Cl)cc1)NC(=O)[C@@H](Cc1ccc2ccccc2c1)NC(C)=O)C(=O)N1CCC[C@H]1C(=O)N[C@H](C)C(N)=O`, in test [1], the midpoint of the response, the EC50, lay at 1.6 µg/mL (≈ 1.02 µM). Also, the ED50 in test [2] is approximately 1.3 µg. Regarding `CCCC/N=C(\N)NCCCC[C@H](NC(=O)[C@H](CC(C)C)NC(=O)[C@@H](CCCCN/C(N)=N/CCCC)NC(=O)[C@H](Cc1ccc(O)cc1)NC(=O)[C@H](CO)NC(=O)[C@@H](Cc1cccnc1)NC(=O)[C@@H](Cc1ccc(Cl)cc1)NC(=O)[C@@H](Cc1ccc2ccccc2c1)NC(C)=O)C(=O)N1CCC[C@H]1C(=O)N[C@H](C)C(N)=O`, the concentration giving a half-maximal response (EC50) in test [1] worked out at 0.64 µg/mL (≈ 0.408 µM). The ED50 in test [2] is approximately 0.9 µg. `CC/N=C(\NCC)NCCCC[C@H](NC(=O)[C@H](CO)NC(=O)[C@@H](Cc1cccnc1)NC(=O)[C@@H](Cc1ccc(F)cc1)NC(=O)[C@@H](Cc1ccc2ccccc2c1)NC(C)=O)C(=O)N[C@H](Cc1cccnc1)C(=O)N[C@@H](CC(C)C)C(=O)N[C@@H](CCCCN/C(=N/CC)NCC)C(=O)N1CCC[C@H]1C(=O)N[C@H](C)C(N)=O` registered an EC50 in test [1] of 26.2 µg/mL (≈ 17 µM). On the same count and under the same terms, with `CC/N=C(/NCC)NCCCC[C@@H](NC(=O)[C@H](Cc1ccc(O)cc1)NC(=O)[C@H](CO)NC(=O)[C@@H](Cc1c[nH]c2ccccc12)NC(=O)[C@@H](Cc1ccc(Cl)cc1)NC(=O)[C@@H](Cc1ccc2ccccc2c1)NC(C)=O)C(=O)N[C@@H](CC(C)C)C(=O)N[C@@H](CCCCN/C(=N/CC)NCC)C(=O)N1CCC[C@H]1C(=O)N[C@H](C)C(N)=O` [listing 1 of 2 here] the figure was 0.1 µg/mL (≈ 0.0622 µM).

For `CC/N=C(/NCC)NCCCC[C@@H](NC(=O)[C@H](Cc1ccc(O)cc1)NC(=O)[C@H](CO)NC(=O)[C@@H](Cc1c[nH]c2ccccc12)NC(=O)[C@@H](Cc1ccc(Cl)cc1)NC(=O)[C@@H](Cc1ccc2ccccc2c1)NC(C)=O)C(=O)N[C@@H](CC(C)C)C(=O)N[C@@H](CCCCN/C(=N/CC)NCC)C(=O)N1CCC[C@H]1C(=O)N[C@H](C)C(N)=O` [listing 2 of 2 here], in test [2], the ED50 is 0.5 µg.

The molecule `CC(=O)N[C@H](Cc1ccc2ccccc2c1)C(=O)N[C@H](Cc1ccc(Cl)cc1)C(=O)N[C@H](Cc1c[nH]c2ccccc12)C(=O)N[C@@H](CO)C(=O)N[C@@H](Cc1ccc(O)cc1)C(=O)N[C@H](CCCCNC1=NCCCN1)C(=O)N[C@@H](CC(C)C)C(=O)N[C@@H](CCCCNC1=NCCCN1)C(=O)N1CCC[C@H]1C(=O)N[C@H](C)C(N)=O` [listing 1 of 2 here] gave an EC50 in test [1] of 2.5 µg/mL (≈ 1.59 µM). For `CC(=O)N[C@H](Cc1ccc2ccccc2c1)C(=O)N[C@H](Cc1ccc(Cl)cc1)C(=O)N[C@H](Cc1c[nH]c2ccccc12)C(=O)N[C@@H](CO)C(=O)N[C@@H](Cc1ccc(O)cc1)C(=O)N[C@H](CCCCNC1=NCCCN1)C(=O)N[C@@H](CC(C)C)C(=O)N[C@@H](CCCCNC1=NCCCN1)C(=O)N1CCC[C@H]1C(=O)N[C@H](C)C(N)=O` [listing 2 of 2 here], the ED50 in test [2] stood at 0.7 µg.

In test [1], `CC/N=C(/NCC)NCCCC[C@@H](NC(=O)[C@H](Cc1ccc(O)cc1)NC(=O)[C@H](CO)NC(=O)[C@@H](Cc1cccnc1)NC(=O)[C@@H](Cc1ccc(Cl)cc1)NC(=O)[C@@H](Cc1ccc2ccccc2c1)NC(C)=O)C(=O)N[C@@H](CC(C)C)C(=O)N[C@@H](CCCCN/C(=N/CC)NCC)C(=O)N1CCC[C@H]1C(=O)N[C@H](C)C(N)=O` [listing 1 of 2 here] gave an EC50 of 13 µg/mL (≈ 8.28 µM). `CC/N=C(/NCC)NCCCC[C@@H](NC(=O)[C@H](Cc1ccc(O)cc1)NC(=O)[C@H](CO)NC(=O)[C@@H](Cc1cccnc1)NC(=O)[C@@H](Cc1ccc(Cl)cc1)NC(=O)[C@@H](Cc1ccc2ccccc2c1)NC(C)=O)C(=O)N[C@@H](CC(C)C)C(=O)N[C@@H](CCCCN/C(=N/CC)NCC)C(=O)N1CCC[C@H]1C(=O)N[C@H](C)C(N)=O` [listing 2 of 2 here] returned an ED50 in test [2] of 0.285 µg.

Molecule `CC(=O)N[C@H](Cc1ccc2ccccc2c1)C(=O)N[C@H](Cc1ccc(Cl)cc1)C(=O)N[C@H](Cc1cccnc1)C(=O)N[C@@H](CO)C(=O)N[C@@H](CCCN=C(N)N)C(=O)N[C@H](Cc1cccnc1)C(=O)N[C@@H](CC(C)C)C(=O)N[C@@H](CCCCN=C(NCC(F)(F)F)NCC(F)(F)F)C(=O)N1CCC[C@H]1C(=O)N[C@H](C)C(N)=O` showed a half-maximal effective concentration (EC50) in test [1] of 0.95 µg/mL (≈ 0.596 µM). The molecule also displayed an ED50 in test [2] of 0.595 µg. The matching figures for `CC(=O)N[C@H](Cc1ccc2ccccc2c1)C(=O)N[C@H](Cc1ccc(Cl)cc1)C(=O)N[C@H](Cc1cccnc1)C(=O)N[C@@H](CO)C(=O)N[C@@H](CCCCN=C(NCC(F)(F)F)NCC(F)(F)F)C(=O)N[C@H](Cc1ccc(O)cc1)C(=O)N[C@@H](CC(C)C)C(=O)N[C@@H](CCCCN=C(NCC(F)(F)F)NCC(F)(F)F)C(=O)N1CCC[C@H]1C(=O)N[C@H](C)C(N)=O`: 53 µg/mL (≈ 29.7 µM) and 1.15 µg. Taken in the same sequence, the figures for `CCCC/N=C(\N)NCCCC[C@H](NC(=O)[C@H](CC(C)C)NC(=O)[C@@H](Cc1cccnc1)NC(=O)[C@H](Cc1ccc(O)cc1)NC(=O)[C@H](CO)NC(=O)[C@@H](Cc1cccnc1)NC(=O)[C@@H](Cc1ccc(Cl)cc1)NC(=O)[C@@H](Cc1ccc2ccccc2c1)NC(C)=O)C(=O)N1CCC[C@H]1C(=O)N[C@H](C)C(N)=O` were 15.7 µg/mL (≈ 10.5 µM) and 1.2 µg.
